Results from ChEMBL document CHEMBL2380295, “Structure-activity studies on the side chain of a simplified analog of aplysiatoxin (aplog-1) with anti-proliferative activity” (Bioorg Med Chem, 2013).

Assays:
[1] = tested on: OVCAR-8; assay: Growth inhibition of human OVCAR8 cells after 48 hrs by sulforhodamine B assay; format: functional; conditions: OVCAR-8, 48 h
How it was run: (§1)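 Yamori 39-line human cancer panel, NCI method with modifications. Cells plated in RPMI 1640 plus 5% FBS, attached overnight, then exposed 48 h to compound at 10^-8, 10^-7, 10^-6, 10^-5 and 10^-4 M. Sulforhodamine B staining read at 525 nm; % growth = 100[(T−T0)/(C−T0)] from duplicate-point averages, with T0 the time-zero absorbance. GI50 is the concentration giving 50.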

[2] = tested on: ACHN; assay: Growth inhibition of human ACHN cells after 48 hrs by sulforhodamine B assay; format: functional; how it was run: as §1
[3] = tested on: PC-3; assay: Growth inhibition of human PC3 cells after 48 hrs by sulforhodamine B assay; format: functional; conditions: PC-3, 48 h; how it was run: as §1
[4] = tested on: U-251; assay: Growth inhibition of human U251 cells after 48 hrs by sulforhodamine B assay; format: functional; conditions: U-251, 48 h; how it was run: as §1
[5] = tested on: SNB-78; assay: Growth inhibition of human SNB78 cells after 48 hrs by sulforhodamine B assay; format: functional; conditions: SNB-78, 48 h; how it was run: as §1
[6] = tested on: A549; assay: Growth inhibition of human A549 cells after 48 hrs by sulforhodamine B assay; format: functional; conditions: A549, 48 h; how it was run: as §1
[7] = tested on: Human gammaherpesvirus 4; assay: Induction of EBV-early antigen expressed in human Raji cells at 10^-7 M after 48 hrs by immunofluorescence assay relative to control; format: organism-based; conditions: human gammaherpesvirus 4, raji, 0.1 µM
How it was run: (§2)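 Raji B-lymphoblastoid cells (5 × 10^5/mL) in RPMI 1640 with 10% FBS, with 4 mM sodium n-butyrate as synergist and test compound at 10^-7 or 10^-6 M (final DMSO 0.4%). Incubated 48 h at 37 °C under 5% CO2. Smears were stained by indirect immunofluorescence using NPC patient serum and FITC anti-human IgG. At least 500 cells counted; % EA-positive recorded; n = 3, SEM.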

[8] = tested on: SK-OV-3; assay: Growth inhibition of human SKOV3 cells after 48 hrs by sulforhodamine B assay; format: functional; conditions: SK-OV-3, 48 h; how it was run: as §1
[9] = tested on: NCI-H460; assay: Growth inhibition of human NCI-H460 cells after 48 hrs by sulforhodamine B assay; format: functional; conditions: NCI-H460, 48 h; how it was run: as §1
[10] = tested on: DU-145; assay: Growth inhibition of human DU145 cells after 48 hrs by sulforhodamine B assay; format: functional; conditions: DU-145, 48 h; how it was run: as §1
[11] = tested on: MKN-74; assay: Growth inhibition of human MKN74 cells after 48 hrs by sulforhodamine B assay; format: functional; conditions: MKN-74, 48 h; how it was run: as §1
[12] = tested on: HCT-116; assay: Growth inhibition of human HCT116 cells after 48 hrs by sulforhodamine B assay; format: functional; conditions: HCT-116, 48 h; how it was run: as §1
[13] = tested on: NCI-H226; assay: Growth inhibition of human NCI-H226 cells after 48 hrs by sulforhodamine B assay; format: functional; conditions: NCI-H226, 48 h; how it was run: as §1
[14] = Cytotoxicity against human Raji cells assessed as cell viability at 10^-6 M; format: cell-based; conditions: read-out: Activity
[15] = tested on: LOX IMVI; assay: Growth inhibition of human LOXIMVI cells after 48 hrs by sulforhodamine B assay; format: functional; how it was run: as §1
[16] = tested on: MCF7; assay: Growth inhibition of human MCF7 cells after 48 hrs by sulforhodamine B assay; format: functional; conditions: MCF7, 48 h; how it was run: as §1
[17] = tested on: KM12; assay: Growth inhibition of human KM12 cells after 48 hrs by sulforhodamine B assay; format: functional; conditions: KM12, 48 h; how it was run: as §1
[18] = Cytotoxicity against human Raji cells assessed as cell viability at 10^-7 M; format: cell-based; conditions: read-out: Activity
[19] = Growth inhibition of human HBC5 cells after 48 hrs by sulforhodamine B assay; format: functional; conditions: HBC5, 48 h; how it was run: as §1
[20] = tested on: Human gammaherpesvirus 4; assay: Induction of EBV-early antigen expressed in human Raji cells at 10^-6 M after 48 hrs by immunofluorescence assay relative to control; format: organism-based; conditions: human gammaherpesvirus 4, raji, 1 µM; how it was run: as §2
[21] = tested on: DMS-273; assay: Growth inhibition of human DMS273 cells after 48 hrs by sulforhodamine B assay; format: functional; conditions: DMS-273, 48 h; how it was run: as §1
[22] = tested on: MKN-7; assay: Growth inhibition of human MKN7 cells after 48 hrs by sulforhodamine B assay; format: functional; conditions: MKN-7, 48 h; how it was run: as §1
[23] = Growth inhibition of human BSY1 cells after 48 hrs by sulforhodamine B assay; format: functional; conditions: BSY-1, 48 h; how it was run: as §1
[24] = target: T1, Protein kinase C delta type (Homo sapiens, UniProt Q05655); assay: Inhibition of [3H]PDBu binding to PKCdelta-C1B domain peptide (unknown origin)
How it was run: (§3)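 Competitive [3H]PDBu binding used 14 or 40 nM PKCδ C1 peptide and 20 nM [3H]PDBu (19.6 Ci/mmol), in 50 mM Tris-maleate (pH 7.4 at 4 °C) with 50 µg/mL phosphatidylserine, 3 mg/mL bovine γ-globulin and varied inhibitor concentrations. IC50 was taken as 50% inhibition of specific binding. Ki was derived by the Sharkey–Blumberg method.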

[25] = tested on: HCT-15; assay: Growth inhibition of human HCT15 cells after 48 hrs by sulforhodamine B assay; format: functional; conditions: HCT-15, 48 h; how it was run: as §1
[26] = tested on: St-4; assay: Growth inhibition of human St-4 cells after 48 hrs by sulforhodamine B assay; format: functional; conditions: St-4, 48 h; how it was run: as §1
[27] = tested on: NCI-H522; assay: Growth inhibition of human NCI-H522 cells after 48 hrs by sulforhodamine B assay; format: functional; conditions: NCI-H522, 48 h; how it was run: as §1
[28] = tested on: SNB-75; assay: Growth inhibition of human SNB75 cells after 48 hrs by sulforhodamine B assay; format: functional; conditions: SNB-75, 48 h; how it was run: as §1
[29] = tested on: MKN-45; assay: Growth inhibition of human MKN45 cells after 48 hrs by sulforhodamine B assay; format: functional; conditions: MKN-45, 48 h; how it was run: as §1
[30] = Growth inhibition of human HBC4 cells after 48 hrs by sulforhodamine B assay; format: functional; conditions: HBC4, 48 h; how it was run: as §1
[31] = tested on: SF-295; assay: Growth inhibition of human SF295 cells after 48 hrs by sulforhodamine B assay; format: functional; conditions: SF-295, 48 h; how it was run: as §1
[32] = tested on: OVCAR-3; assay: Growth inhibition of human OVCAR3 cells after 48 hrs by sulforhodamine B assay; format: functional; conditions: OVCAR-3, 48 h; how it was run: as §1
[33] = Growth inhibition of human RXF631L cells after 48 hrs by sulforhodamine B assay; format: functional; conditions: RXF 631, 48 h; how it was run: as §1
[34] = tested on: NCI-H23; assay: Growth inhibition of human NCI-H23 cells after 48 hrs by sulforhodamine B assay; format: functional; conditions: NCI-H23, 48 h; how it was run: as §1
[35] = tested on: MDA-MB-231; assay: Growth inhibition of human MDA-MB-231 cells after 48 hrs by sulforhodamine B assay; format: functional; conditions: MDA-MB-231, 48 h; how it was run: as §1
[36] = tested on: MKN-28; assay: Growth inhibition of human MKN28 cells after 48 hrs by sulforhodamine B assay; format: functional; conditions: MKN-28, 48 h; how it was run: as §1
[37] = Octanol-water partition coefficient, log P of the compound by HPLC analysis; format: physicochemical
How it was run: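 log P was estimated from HPLC retention, with column dead time measured using unretained formamide.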

[38] = tested on: OVCAR-4; assay: Growth inhibition of human OVCAR4 cells after 48 hrs by sulforhodamine B assay; format: functional; conditions: OVCAR-4, 48 h; how it was run: as §1
[39] = Growth inhibition of human MKN1 cells after 48 hrs by sulforhodamine B assay; format: functional; conditions: MKN-1, 48 h; how it was run: as §1
[40] = tested on: SF-268; assay: Growth inhibition of human SF268 cells after 48 hrs by sulforhodamine B assay; format: functional; conditions: SF-268, 48 h; how it was run: as §1
[41] = tested on: DMS-114; assay: Growth inhibition of human DMS114 cells after 48 hrs by sulforhodamine B assay; format: functional; conditions: DMS-114, 48 h; how it was run: as §1
[42] = tested on: OVCAR-5; assay: Growth inhibition of human OVCAR5 cells after 48 hrs by sulforhodamine B assay; format: functional; conditions: OVCAR-5, 48 h; how it was run: as §1
[43] = tested on: SF-539; assay: Growth inhibition of human SF539 cells after 48 hrs by sulforhodamine B assay; format: functional; conditions: SF-539, 48 h; how it was run: as §1
[44] = Growth inhibition of human HCC2998 cells after 48 hrs by sulforhodamine B assay; format: functional; conditions: HCC 2998, 48 h; how it was run: as §1
[45] = target: T1, Protein kinase C delta type; assay: Inhibition of [3H]PDBu binding to PKCdelta-C1A domain peptide (unknown origin); how it was run: as §3
[46] = tested on: HT-29; assay: Growth inhibition of human HT-29 cells after 48 hrs by sulforhodamine B assay; format: functional; conditions: HT-29, 48 h; how it was run: as §1

T1 sequence (Q05655 whole entry, the tested form may be a part): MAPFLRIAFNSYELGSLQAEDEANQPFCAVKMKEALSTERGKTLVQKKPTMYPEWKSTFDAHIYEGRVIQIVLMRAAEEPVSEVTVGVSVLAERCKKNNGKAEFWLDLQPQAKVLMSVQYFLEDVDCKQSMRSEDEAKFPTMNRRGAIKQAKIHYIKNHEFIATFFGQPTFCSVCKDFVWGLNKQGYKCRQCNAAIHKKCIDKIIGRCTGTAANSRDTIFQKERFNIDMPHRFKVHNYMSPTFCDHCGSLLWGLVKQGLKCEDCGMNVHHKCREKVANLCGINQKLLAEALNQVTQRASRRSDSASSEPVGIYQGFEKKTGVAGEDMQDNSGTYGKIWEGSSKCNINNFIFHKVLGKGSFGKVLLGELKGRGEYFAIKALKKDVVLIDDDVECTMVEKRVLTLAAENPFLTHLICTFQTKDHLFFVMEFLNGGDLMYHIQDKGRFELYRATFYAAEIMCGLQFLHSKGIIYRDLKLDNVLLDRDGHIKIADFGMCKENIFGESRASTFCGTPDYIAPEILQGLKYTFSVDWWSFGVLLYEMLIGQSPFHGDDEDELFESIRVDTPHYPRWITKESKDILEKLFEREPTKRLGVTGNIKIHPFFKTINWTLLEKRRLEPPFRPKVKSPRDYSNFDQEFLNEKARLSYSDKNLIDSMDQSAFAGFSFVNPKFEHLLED

Compound: CC(=O)Nc1ccc(CCCC[C@@H]2C[C@@H]3C[C@@]4(O[C@H](CCC4(C)C)CC(=O)O[C@@H](CO)CC(=O)O3)O2)cc1O
- GI50 [1]: 44.7 µM
- GI50 [2]: 26.3 µM
- GI50 [3]: 20.9 µM
- GI50 [4]: 26.9 µM
- GI50 [5]: 51.3 µM
- GI50 [6]: 15.1 µM
- Activity [7]: 2.4%
- GI50 [8]: 34.7 µM
- GI50 [9]: 20.4 µM
- GI50 [10]: 29.5 µM
- GI50 [11]: 33.1 µM
- GI50 [12]: 31.6 µM
- GI50 [13]: 26.9 µM
- viability at 1 µM [14]: 60%
- GI50 [15]: 12.9 µM
- GI50 [16]: 40.7 µM
- GI50 [17]: 31.6 µM
- viability at 0.1 µM [18]: 60%
- GI50 [19]: 46.8 µM
- Activity [20]: 2.4%
- GI50 [21]: 0.933 µM
- GI50 [22]: 30.2 µM
- GI50 [23]: 26.3 µM
- Ki [24]: 0.036 µM
- GI50 [25]: 33.9 µM
- GI50 [26]: 2.14 µM
- GI50 [27]: 25.7 µM
- GI50 [28]: 41.7 µM
- GI50 [29]: 28.8 µM
- GI50 [30]: 2.45 µM
- GI50 [31]: 13.2 µM
- GI50 [32]: 23.4 µM
- GI50 [33]: 28.8 µM
- GI50 [34]: 33.9 µM
- GI50 [35]: 16.6 µM
- GI50 [36]: 2.57 µM
- logP [37]: 2.7
- GI50 [38]: 37.2 µM
- GI50 [39]: 34.7 µM
- GI50 [40]: 43.7 µM
- GI50 [41]: 20.9 µM
- GI50 [42]: 20.4 µM
- GI50 [43]: 30.2 µM
- GI50 [44]: 13.8 µM
- Ki [45]: 0.29 µM
- GI50 [46]: 19.5 µM

Compound: COc1cccc(CCCC[C@@H]2C[C@@H]3C[C@@]4(O[C@H](CCC4(C)C)CC(=O)O[C@@H](CO)CC(=O)O3)O2)c1
- GI50 [1]: 17 µM
- GI50 [2]: 11.5 µM
- GI50 [3]: 12 µM
- GI50 [4]: 17 µM
- GI50 [5]: 17.4 µM
- GI50 [6]: 4.9 µM
- Activity [7]: 2.6%
- GI50 [8]: 16.2 µM
- GI50 [9]: 2.57 µM
- GI50 [10]: 13.8 µM
- GI50 [11]: 15.8 µM
- GI50 [12]: 13.5 µM
- GI50 [13]: 11.7 µM
- viability at 1 µM [14]: 60%
- GI50 [15]: 11 µM
- GI50 [16]: 16.2 µM
- GI50 [17]: 13.8 µM
- viability at 0.1 µM [18]: 60%
- GI50 [19]: 18.6 µM
- Activity [20]: 5.2%
- GI50 [21]: 11 µM
- GI50 [22]: 19.1 µM
- GI50 [23]: 13.8 µM
- Ki [24]: 0.0097 µM
- GI50 [25]: 18.2 µM
- GI50 [26]: 2.51 µM
- GI50 [27]: 11.5 µM
- GI50 [28]: 14.5 µM
- GI50 [29]: 9.55 µM
- GI50 [30]: 1.7 µM
- GI50 [31]: 10.2 µM
- GI50 [32]: 12.6 µM
- GI50 [33]: 13.8 µM
- GI50 [34]: 13.5 µM
- GI50 [35]: 6.61 µM
- GI50 [36]: 15.1 µM
- logP [37]: 4.4
- GI50 [38]: 15.8 µM
- GI50 [39]: 11.5 µM
- GI50 [40]: 14.1 µM
- GI50 [41]: 11 µM
- GI50 [42]: 13.5 µM
- GI50 [43]: 10 µM
- GI50 [44]: 7.94 µM
- Ki [45]: 0.33 µM
- GI50 [46]: 11.2 µM
